ATG4B inh: inhibitors of human ATG4B cysteine protease; inhibition, % at 8.33 µM; ATG4B cleavage of LC3-PLA2, NBD-HPC fluorescence, 1 h; Q9Y4P1; 340,000 tested, 0.51% active; AID 504462; in the data active means inhibition above about 40%
Target sequence (Q9Y4P1 whole entry, looked up): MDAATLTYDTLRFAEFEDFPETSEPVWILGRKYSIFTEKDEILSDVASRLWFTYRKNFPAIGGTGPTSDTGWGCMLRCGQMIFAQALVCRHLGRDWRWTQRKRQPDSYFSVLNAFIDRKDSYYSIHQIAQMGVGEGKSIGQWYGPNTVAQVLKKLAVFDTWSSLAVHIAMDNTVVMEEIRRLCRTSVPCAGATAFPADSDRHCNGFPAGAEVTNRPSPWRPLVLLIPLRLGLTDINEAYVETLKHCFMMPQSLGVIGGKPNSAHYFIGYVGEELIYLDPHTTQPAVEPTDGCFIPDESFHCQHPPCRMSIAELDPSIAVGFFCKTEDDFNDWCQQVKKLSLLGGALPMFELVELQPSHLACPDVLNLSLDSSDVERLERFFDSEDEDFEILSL
HKDC1 inh: HKDC1 (human) hexokinase inhibition | 340,000 tested, 0.16% active | recombinant HKDC1, G6PDH/diaphorase resazurin coupled fluorescence | inhibition, % at 20 µM | Q2TB90 | AID 493160;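 active means inhibition above about 35% when tested at 20 µM, limit read from the data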;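 further: plate controls were DMSO wells with enzyme for no effect and DMSO wells lacking enzyme for full effect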
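Assay system: in-house recombinant HK5 (HKDC1) enzyme. Input: HKDC1 at 5 µg/mL. Medium: Tris pH 8.0 buffer with MgCl2, Tween-20, BSA, BME. Dosing: single 20 µM dose. Schedule: 90 min reaction incubation at room temperature, dark. Signal: resazurin-to-resorufin fluorescence via G6PDH and diaphorase coupling, 525/613 nm. Controls: DMSO-enzyme wells negative, buffer-substituted wells positive.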
T cell HTS: T cell immune modulation candidate | AID 2052 | response (vesicle binding), % at 7 µM | 330,000 tested, 0.068% active | 2C CD8+ T cell-vesicle binding, flow cytometry; stronger effect = lower value;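 active means response, share of CD8 T cells binding vesicles, and their 90th percentile fluorescence all below set limits, cut at about 80% in these data, passing the limit was not always enough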;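 further: values below 100% mean blocked vesicle binding to the CD8+ T cells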
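incubation = binding step 1.5 h, 37 °C, antibody labelling 20 min, ice | test system = 2C mouse CD8+ T cells | read-out basis = percent CD8+ FL2 mean versus row control | controls = Peptide-free naked vesicles (low) and QL9 vesicles with 0.7% DMSO vehicle (high) | detection = flow cytometry of vesicle-bound cells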
PfG6PD inh: PfG6PD (Plasmodium falciparum) enzyme inhibition | 350,000 tested, 0.78% active | inhibition, % at 20 µM | PfGluPho enzyme, NADPH resazurin-diaphorase fluorescence;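 active means inhibition reaching at least a set limit at 20 µM in the primary screen, cut at about 59% in these data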;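 further: 0% = DMSO wells with substrate and 100% = DMSO wells lacking glucose-6-phosphate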
PKA-R2B activ: PKA-R2B complex activation. PKA-R2B holoenzyme dissociation, Cy5-IP20 fluorescence polarization; R2B truncated from residue 108, S112A mutant; 0% DMSO only, 100% 113 µM cGMP. activation, % at 11.4 µM. P22694+P31323. 340,000 tested, 0.079% active;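 active means activation above a cutoff set at the mean over all compounds plus 3 SD, cut at about 18% in these data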;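 further: higher means more holoenzyme dissociation and a rise in polarization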
PKA-R1A activ: activators of PKA-R1A complex. activation, % at 11.4 µM. PKA-R1A dissociation, Cy5-IP20 fluorescence polarization; scaled: DMSO 0%, 113 µM cGMP 100%. AID 504707. P00514+P68181. 340,000 tested, 0.083% active;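 active means percent activation above the mean of all tested compounds plus 3 SD, cut at about 19% in these data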;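 further: higher means more PKAc released from R1A so a rise in polarization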
PfGluPho conf: confirmation of Plasmodium falciparum G6PD inhibitors; shares compounds with PfG6PD inh; recombinant PfGluPho, NADPH-diaphorase-resazurin fluorescence; inhibition, % at 20 µM; 2,400 tested, 34% active;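 active means inhibition of at least 50% at 20 µM in any single replicate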;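 further: 0% = DMSO with substrate and 100% = DMSO lacking glucose-6-phosphate substrate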
Diaph ctr 10uM: diaphorase inhibition or oxidation at 10 uM NADPH | shares compounds with PfG6PD inh | diaphorase-coupled resazurin reduction, fluorescence, NADPH 10 uM | inhibition, % at 20 µM | 820 tested, 39% active | AID 504862;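 active means average inhibition reaching 50% or more with the compound at 20 µM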;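 further: resorufin red fluorescence formed as diaphorase reduces resazurin using NADPH; 0% = DMSO with enzyme and 100% = DMSO without enzyme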
Diaphorase 30uM: counter-screen for P. falciparum G6PD inhibitors: diaphorase inhibitors, oxidizers. shares compounds with PfG6PD inh. Diaphorase/resazurin coupled assay, resorufin fluorescence, 30 uM NADPH. inhibition, % at 20 µM. 820 tested, 29% active. AID 504863;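 active means inhibition averaging 50% or more, tested at 20 µM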;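 further: 0% = DMSO with enzyme and 100% = DMSO wells lacking diaphorase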
* = called active by the depositor. Sampled rows, rich in hits. Any-hit rate of the full collection: about 1.6%.

What do the screens show for `CC1(CCc2ccccc2)NC(=O)NC1=O` (stereo not drawn)?
ATG4B inh: 0; HKDC1 inh: 1; PfG6PD inh: -4; PKA-R2B activ: 3; PKA-R1A activ: -4

What do the screens show for `COC(=O)c1c(C)n(-c2ccccc2)c2ccc(O)cc12`?
ATG4B inh: 6; HKDC1 inh: 20; T cell HTS: 229; PfG6PD inh: 63*; PKA-R2B activ: 3; PKA-R1A activ: -18; PfGluPho conf: 28

How did NC(=O)c1sc2nc3c(c(-c4ccco4)c2c1N)CCCC3 do in these assays?
ATG4B inh: 13; HKDC1 inh: -1; T cell HTS: 709; PfG6PD inh: 11; PKA-R2B activ: 0; PKA-R1A activ: 3

What do the screens show for `Cc1ccc(Cc2c(-c3ccc(F)cc3)nc3cc(C)ccn23)cc1`?
PfG6PD inh: 71*; PKA-R2B activ: -5; PKA-R1A activ: -11; PfGluPho conf: -11

How did c1ccc(OCCSc2nnc3sc4ccccc4n23)cc1 do in these assays?
ATG4B inh: -5; HKDC1 inh: 11; T cell HTS: 721; PfG6PD inh: 105*; PKA-R2B activ: -14; PKA-R1A activ: 6; PfGluPho conf: 98*; Diaph ctr 10uM: 88*; Diaphorase 30uM: 74*

Results for CC(=O)CCCC(NS(=O)(=O)CCC(Cl)(Cl)Cl)c1ccccc1 (stereo not drawn) ?
ATG4B inh: -5; HKDC1 inh: -1; T cell HTS: 584; PfG6PD inh: 13; PKA-R2B activ: -16; PKA-R1A activ: -6

Results for c1cncc(CNc2ccc3c(c2)OCO3)c1 ?
ATG4B inh: 4; HKDC1 inh: 8; T cell HTS: 163; PfG6PD inh: 68*; PKA-R2B activ: -11; PKA-R1A activ: -5; PfGluPho conf: 58*; Diaph ctr 10uM: 5; Diaphorase 30uM: 4

How did CCOC(=O)C1(NC(=O)C2(N3C(=O)c4ccccc4C3=O)CCCC2)CCCC1 do in these assays?
ATG4B inh: -9; HKDC1 inh: -6; PfG6PD inh: -2; PKA-R2B activ: -14; PKA-R1A activ: -3

What do the screens show for `CCOC(=O)CSc1nc2nc(Cl)c(Cl)nc2[nH]1`?
PfG6PD inh: 81*; PKA-R2B activ: 3; PKA-R1A activ: -7; PfGluPho conf: 47

Results for Cc1cc2c(=Cc3ccc(N(C)C)cc3)c3ccccc3n2[n+]1C ?
ATG4B inh: 14; HKDC1 inh: -4; PfG6PD inh: 27; PKA-R2B activ: -2; PKA-R1A activ: -3

What do the screens show for `O=C1NC(=S)NC1(c1ccccc1)c1ccccc1`?
ATG4B inh: -13; HKDC1 inh: -9; PfG6PD inh: 4; PKA-R2B activ: -2; PKA-R1A activ: -1

Results for Cc1ccc(NC(=O)COc2ccccc2C(N)=O)cc1S(=O)(=O)N1CCCCCC1 ?
ATG4B inh: -18; HKDC1 inh: 2; T cell HTS: 324; PfG6PD inh: -3; PKA-R2B activ: 1; PKA-R1A activ: 1

How did COc1ccc2ccccc2c1C1CC(=O)N2CN(Cc3ccco3)CSC2=C1C#N (stereo not drawn) do in these assays?
ATG4B inh: -12; HKDC1 inh: 13; T cell HTS: 536; PfG6PD inh: 68*; PKA-R2B activ: 7; PKA-R1A activ: -9; PfGluPho conf: 42

What do the screens show for `Cc1noc(C)c1S(=O)(=O)N(C)C[C@H]1Oc2c(NS(=O)(=O)c3cn(C)cn3)cccc2C(=O)N([C@H](C)CO)C[C@@H]1C`?
ATG4B inh: 2; HKDC1 inh: 0; T cell HTS: 369; PfG6PD inh: -11; PKA-R2B activ: -18; PKA-R1A activ: -20

Results for COC(=O)c1cc(C)[nH]c2c(C)cc3nc4ccccc4c3c12 ?
ATG4B inh: 6; HKDC1 inh: 3; T cell HTS: 164; PfG6PD inh: 71*; PKA-R2B activ: -9; PKA-R1A activ: -7; PfGluPho conf: -12

What do the screens show for `O=C(CCCOc1ccc(Cl)cc1Cl)N/N=C/c1cccc([N+](=O)[O-])c1`?
ATG4B inh: -8; HKDC1 inh: 17; T cell HTS: 179; PfG6PD inh: 112*; PKA-R2B activ: -7; PKA-R1A activ: 4; PfGluPho conf: 69*; Diaph ctr 10uM: 59*; Diaphorase 30uM: 48

What do the screens show for `COc1ccc(NC(=O)c2ccc(NC(=O)CN3CCN(c4ccc(O)cc4)CC3)cc2)cc1`?
ATG4B inh: -15; HKDC1 inh: 9; PfG6PD inh: 75*; PKA-R2B activ: 8; PKA-R1A activ: 2; PfGluPho conf: 36

How did COc1ccc(NC(=O)C2CCN(C(=O)Nc3ccccc3)CC2)cc1S(=O)(=O)N(C)C do in these assays?
ATG4B inh: -12; HKDC1 inh: -6; T cell HTS: 676; PfG6PD inh: 0; PKA-R2B activ: -13; PKA-R1A activ: -1

Results for COc1ccc(N2CSC3=C(C#N)C(c4cccc(OC)c4OC)CC(=O)N3C2)cc1 (stereo not drawn) ?
ATG4B inh: -5; HKDC1 inh: 15; T cell HTS: 418; PfG6PD inh: 89*; PKA-R2B activ: 2; PKA-R1A activ: -7; PfGluPho conf: 37

Results for CCOC(=O)c1sc(=S)n(-c2ccc(C)cc2)c1N ?
ATG4B inh: -22; HKDC1 inh: -5; T cell HTS: 108; PfG6PD inh: 67*; PKA-R2B activ: -10; PKA-R1A activ: -4; PfGluPho conf: 32

What do the screens show for `O=C(Oc1ccc(Cl)cc1)N1CCCCC1`?
ATG4B inh: -2; HKDC1 inh: -9; T cell HTS: 167; PfG6PD inh: 1; PKA-R2B activ: 5; PKA-R1A activ: 7

What do the screens show for `Clc1ccc2nc(-c3ccccc3)cn2c1`?
ATG4B inh: -1; HKDC1 inh: 0; T cell HTS: 299; PfG6PD inh: 64*; PKA-R2B activ: 2; PKA-R1A activ: -9; PfGluPho conf: 37

What do the screens show for `Cc1ccc(-c2c3c([nH]c(=S)c2C#N)CCCC3)o1`?
ATG4B inh: 2; HKDC1 inh: 2; T cell HTS: inactive; PfG6PD inh: 59*; PKA-R2B activ: 3; PKA-R1A activ: 8; PfGluPho conf: 34

How did CCOC(=O)c1c(C)n(C)c2cc(Br)c(O)c(O)c12 do in these assays?
ATG4B inh: -3; HKDC1 inh: 0; T cell HTS: 204; PfG6PD inh: 68*; PKA-R2B activ: -3; PKA-R1A activ: -4; PfGluPho conf: 18

Assay outcomes from PubChem BioAssay.
